Calls of active or inactive are those of the source. No cut-off for these calls is given here.
How the values were obtained:
[1] = Acute toxicity in Balb/c mouse xenografted with CAPAN-1 cells assessed as mean weight loss at 25 mg/kg, ip qd administered for 5 days in presence of cisplatin measured on day 10 relative to control; format: organism-based; settings: in vivo, 120 h, time 5 day
Outline: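 Male BALB/c nude mice carried Capan-1 xenografts (5×10^6 cells s.c.), randomized at ~150 mm³ (6 per group). Treatment was 25 or 50 mg/kg intraperitoneally or 100 mg/kg by oral gavage, once daily on days 0-4. Cisplatin 6 mg/kg in saline was given intraperitoneally on day 2, 45 min after the partner drug. Tumor volume and body weight were measured 2-3 times weekly.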

[2] = Cytotoxicity against […] H9c2 cells assessed as reduction in cell viability incubated for 120 hrs by CCK-8 assay; format: cell-based; settings: h9c2, 120 h
MDA-MB-436 = assay: Antiproliferative activity against human MDA-MB-436 cells assessed as cell growth inhibition incubated for 7 days by CCK-8 assay; format: functional, cell-based; settings: MDA-MB-436, 168 h
Outline: (§1)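 Cells were sub-cultured at least twice and seeded for 24 h before dosing. Compounds came from 10 mM DMSO stocks, given as 10 points of 3-fold serial dilution starting at 10-20 μM. Incubation was about 7 days (Capan-1 13 days) at 37 °C, 5% CO2. Read-out was CCK-8 absorbance at 450 nm, as % growth versus DMSO wells (duplicate wells). IC50 was fitted by nonlinear regression; three independent experiments.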

[3] = target: T1, Protein cereblon/Poly [ADP-ribose] polymerase 1 (Homo sapiens, UniProt P09874+Q96SW2); assay: Protac activity at CRBN/PARP1 in human CAPAN-1 cells assessed as induction of PARP1 degradation incubated for 24 hrs by Western blot analysis; format: cell-based
Outline: (§2)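 Capan-1 cells were treated 24 h (1-1000 nM, or a wider dose range for DC50). Lysis was in RIPA buffer with protease inhibitors, and 20-30 μg protein was blotted. PARP1 was normalized to β-tubulin and to DMSO control, quantified by densitometry. DC50 came from two independent experiments.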
Target sequence in this assay (P09874 whole entry): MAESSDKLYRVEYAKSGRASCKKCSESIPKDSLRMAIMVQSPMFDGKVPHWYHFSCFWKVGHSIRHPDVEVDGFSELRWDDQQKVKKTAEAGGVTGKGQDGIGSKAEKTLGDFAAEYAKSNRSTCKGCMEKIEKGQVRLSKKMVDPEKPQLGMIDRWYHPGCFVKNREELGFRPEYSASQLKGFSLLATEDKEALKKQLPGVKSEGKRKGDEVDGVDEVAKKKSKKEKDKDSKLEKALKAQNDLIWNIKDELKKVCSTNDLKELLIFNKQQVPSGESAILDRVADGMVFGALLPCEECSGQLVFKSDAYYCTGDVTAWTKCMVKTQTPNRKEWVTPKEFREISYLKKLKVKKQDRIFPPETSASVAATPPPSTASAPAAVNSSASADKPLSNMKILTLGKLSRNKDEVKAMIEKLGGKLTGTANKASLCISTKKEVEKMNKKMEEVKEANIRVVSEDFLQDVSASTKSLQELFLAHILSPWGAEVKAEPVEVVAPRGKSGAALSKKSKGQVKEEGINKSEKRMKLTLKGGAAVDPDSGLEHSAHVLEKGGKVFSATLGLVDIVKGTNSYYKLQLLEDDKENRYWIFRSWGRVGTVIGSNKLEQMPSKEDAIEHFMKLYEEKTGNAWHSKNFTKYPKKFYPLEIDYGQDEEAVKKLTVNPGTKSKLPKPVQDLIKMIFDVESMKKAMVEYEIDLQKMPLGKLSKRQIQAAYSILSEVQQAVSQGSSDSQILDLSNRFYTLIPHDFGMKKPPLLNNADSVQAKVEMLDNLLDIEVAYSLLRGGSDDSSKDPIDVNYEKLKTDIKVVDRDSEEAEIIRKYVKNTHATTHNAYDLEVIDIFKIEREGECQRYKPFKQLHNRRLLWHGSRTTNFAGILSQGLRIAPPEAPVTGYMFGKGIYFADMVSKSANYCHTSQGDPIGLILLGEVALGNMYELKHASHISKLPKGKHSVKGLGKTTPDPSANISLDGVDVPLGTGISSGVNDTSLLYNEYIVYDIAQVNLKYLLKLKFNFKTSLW
Target sequence in this assay (Q96SW2 whole entry): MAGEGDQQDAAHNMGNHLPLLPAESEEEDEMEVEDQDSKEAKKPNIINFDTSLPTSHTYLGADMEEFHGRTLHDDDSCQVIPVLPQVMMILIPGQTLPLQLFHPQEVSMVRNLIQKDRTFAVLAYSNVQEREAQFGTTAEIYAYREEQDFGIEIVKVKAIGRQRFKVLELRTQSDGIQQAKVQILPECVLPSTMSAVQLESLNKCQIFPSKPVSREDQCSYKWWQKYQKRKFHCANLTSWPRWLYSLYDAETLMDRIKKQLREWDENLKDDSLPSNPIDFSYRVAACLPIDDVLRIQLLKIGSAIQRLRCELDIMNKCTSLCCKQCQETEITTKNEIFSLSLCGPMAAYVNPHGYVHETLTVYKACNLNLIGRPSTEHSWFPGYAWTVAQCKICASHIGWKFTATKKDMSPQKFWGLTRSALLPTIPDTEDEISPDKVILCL

[4] = target: T1, Protein cereblon/Poly [ADP-ribose] polymerase 1; assay: Protac activity at CRBN/PARP1 in human SW-620 cells assessed as induction of PARP1 degradation at 30 nM incubated for 24 hrs in presence of NEDD8-activating E1 enzyme inhibitor MLN4924 by Western blot analysis; format: cell-based
Target sequence in this assay (P09874 2-1014 limits assumed): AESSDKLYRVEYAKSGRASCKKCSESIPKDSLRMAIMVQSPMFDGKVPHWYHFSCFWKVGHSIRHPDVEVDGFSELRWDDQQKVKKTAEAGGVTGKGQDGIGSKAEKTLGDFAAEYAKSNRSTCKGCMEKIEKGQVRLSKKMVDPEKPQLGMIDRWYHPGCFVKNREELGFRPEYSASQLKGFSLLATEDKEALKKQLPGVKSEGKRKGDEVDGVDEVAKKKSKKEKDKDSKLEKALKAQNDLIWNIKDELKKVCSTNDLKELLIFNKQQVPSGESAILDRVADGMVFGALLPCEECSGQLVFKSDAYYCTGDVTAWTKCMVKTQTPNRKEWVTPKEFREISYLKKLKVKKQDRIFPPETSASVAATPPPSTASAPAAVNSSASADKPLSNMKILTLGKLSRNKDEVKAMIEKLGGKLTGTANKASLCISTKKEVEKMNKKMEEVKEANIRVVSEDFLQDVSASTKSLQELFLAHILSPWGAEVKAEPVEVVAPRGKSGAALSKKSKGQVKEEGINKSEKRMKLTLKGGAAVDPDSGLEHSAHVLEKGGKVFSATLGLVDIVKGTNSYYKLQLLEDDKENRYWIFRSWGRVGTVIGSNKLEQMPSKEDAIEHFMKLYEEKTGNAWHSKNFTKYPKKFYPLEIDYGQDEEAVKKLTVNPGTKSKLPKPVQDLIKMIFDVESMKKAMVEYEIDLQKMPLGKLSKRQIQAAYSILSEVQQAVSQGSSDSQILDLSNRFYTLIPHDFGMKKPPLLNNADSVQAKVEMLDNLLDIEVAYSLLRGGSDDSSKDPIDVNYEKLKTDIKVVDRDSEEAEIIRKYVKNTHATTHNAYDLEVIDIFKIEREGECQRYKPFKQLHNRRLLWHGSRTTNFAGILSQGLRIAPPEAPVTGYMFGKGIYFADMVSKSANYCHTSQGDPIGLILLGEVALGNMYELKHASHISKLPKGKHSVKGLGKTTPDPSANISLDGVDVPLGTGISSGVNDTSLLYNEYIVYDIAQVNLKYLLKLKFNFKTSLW
Target sequence in this assay (Q96SW2 whole entry partner): as the sequence (Q96SW2 whole entry) above

[5] = Plasma concentration in ICR mouse at 25 mg/kg, ip at 4 hrs postinjection by LC-tandem mass spectrometry analysis; format: ADME, organism-based
Outline: (§3)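 Female ICR mice (20-23 g, 6-7 weeks old, n = 3) received a single 25 mg/kg intraperitoneal dose formulated in 5% DMSO/15% Solutol HS15/80% D5W. Plasma was sampled at 0.5, 1, 2, 4, 6, 8 and 24 h and protein-precipitated with methanol. Compound was quantified by LC-MS/MS against a standard curve.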

[6] = target: T1, Protein cereblon/Poly [ADP-ribose] polymerase 1; assay: Protac activity at CRBN/PARP1 in human MDA-MB-231 cells assessed as induction of PARP1 degradation measured after 24 hrs by Western blot analysis; format: cell-based
Outline: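 Concentration-response over a wide range, 24 h exposure; PARP1 quantified by western blot and normalized to β-tubulin density; DC50 derived from two biologically independent experiments.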
Target sequence in this assay (P09874 whole entry): as the sequence (P09874 whole entry) above
Target sequence in this assay (Q96SW2 whole entry): as the sequence (Q96SW2 whole entry) above

[7] = target: T1, Protein cereblon/Poly [ADP-ribose] polymerase 1; assay: Protac activity at CRBN/PARP1 in human SW-620 cells assessed as induction of PARP1 degradation at 30 nM incubated for 24 hrs in presence of 0.1 to 1 uM PARP1 inhibitor olaparib by Western blot analysis; format: cell-based
Target sequence in this assay (P09874 2-1014 limits assumed): as the sequence (P09874 2-1014 limits assumed) above
Target sequence in this assay (Q96SW2 whole entry partner): as the sequence (Q96SW2 whole entry) above

[8] = Acute toxicity in Balb/c mouse xenografted with SW-620 cells assessed as mean weight loss at 10 mg/kg, ip qd administered for 5 days in presence of TMZ measured on day 9 relative to control; format: organism-based; settings: in vivo, 216 h, time 9 day
Outline: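 Male BALB/c nude mice carried SW620 xenografts (6×10^6 cells s.c.), randomized at ~150 mm³ (6 per group). TMZ 50 mg/kg was given orally once daily on days 0-4, 45 min after the partner drug. Partners were 5 or 10 mg/kg intraperitoneally or 10 mg/kg by oral gavage, daily for 5 days. Vehicle was 5% DMSO/20% PEG400/10% Cremophor EL/65% saline. Tumor volume and body weight were recorded 2-3 times weekly.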

[9] = target: T1, Protein cereblon/Poly [ADP-ribose] polymerase 1; assay: Protac activity at CRBN/PARP1 in human MDA-MB-436 cells assessed as PARP1 protein degradation at 1 to 10 nM incubated for 24 hrs by western blot analysis; format: cell-based; settings: dose nM 1-10, time 24.0 hrs
Target sequence in this assay (P09874 2-1014 limits assumed): as the sequence (P09874 2-1014 limits assumed) above
Target sequence in this assay (Q96SW2 whole entry partner): as the sequence (Q96SW2 whole entry) above

[10] = target: T1, Protein cereblon/Poly [ADP-ribose] polymerase 1; assay: Protac activity at CRBN/PARP1 in human CAPAN-1 cells assessed as induction of PARP1 degradation at 100 nM incubated for 24 hrs by Western blot analysis relative to control; format: cell-based; outline: as §2
Target sequence in this assay (P09874 2-1014 limits assumed): as the sequence (P09874 2-1014 limits assumed) above
Target sequence in this assay (Q96SW2 whole entry partner): as the sequence (Q96SW2 whole entry) above

[11] = Plasma concentration in ICR mouse at 25 mg/kg, ip at 0.25 hrs postinjection by LC-tandem mass spectrometry analysis; format: ADME, organism-based
[12] = target: T1, Protein cereblon/Poly [ADP-ribose] polymerase 1; assay: Protac activity at CRBN/PARP1 in human LNCaP cells assessed as induction of PARP1 degradation at 30 nM incubated for 1 to 24 hrs by Western blot analysis; format: cell-based; settings: time hrs 1-24
Target sequence in this assay (P09874 2-1014 limits assumed): as the sequence (P09874 2-1014 limits assumed) above
Target sequence in this assay (Q96SW2 whole entry partner): as the sequence (Q96SW2 whole entry) above

[13] = target: T1, Protein cereblon/Poly [ADP-ribose] polymerase 1; assay: Protac activity at CRBN/PARP1 in human MDA-MB-231 cells assessed as induction of PARP1 degradation at 30 nM incubated for 1 to 24 hrs by Western blot analysis; format: cell-based; settings: time hrs 1-24
Target sequence in this assay (P09874 2-1014 limits assumed): as the sequence (P09874 2-1014 limits assumed) above
Target sequence in this assay (Q96SW2 whole entry partner): as the sequence (Q96SW2 whole entry) above

HUVEC = assay: Cytotoxicity against HUVEC assessed as reduction in cell viability incubated for 120 hrs by CCK-8 assay; format: cell-based; settings: human
[14] = Plasma concentration in ICR mouse at 25 mg/kg, ip at 1 hr postinjection by LC-tandem mass spectrometry analysis; format: ADME, organism-based; outline: as §3
[15] = Half-life in ICR mouse at 25 mg/kg, ip by LC-tandem mass spectrometry analysis; format: ADME, organism-based; settings: in vivo; outline: as §3
[16] = target: T1, Protein cereblon/Poly [ADP-ribose] polymerase 1; assay: Protac activity at CRBN/PARP1 in human SW-620 cells assessed as induction of PARP1 degradation at 30 nM incubated for 24 hrs in presence of proteasome inhibitor carfilzomib by Western blot analysis; format: cell-based
[17] = target: T1, Protein cereblon/Poly [ADP-ribose] polymerase 1; assay: Protac activity at CRBN/PARP1 in human MDA-MB-436 cells assessed as induction of PARP1 degradation at 30 nM incubated for 24 hrs in presence of 0.1 to 1 uM CRBN ligand pomalidomide by Western blot analysis
MDA-MB-468 = assay: Antiproliferation activity against human MDA-MB-468 assessed as cell growth inhibition incubated for 7 days by CCK-8 assay; format: functional, cell-based; settings: time 7.0 day; outline: as §1
[18] = target: Poly [ADP-ribose] polymerase 1 (Homo sapiens, UniProt P09874); assay: Inhibition of recombinant human C-terminal His-tagged PARP1 expressed in Sf9 insect cells preincubated for 20 mins in presence of activated DNA followed by […] addition and further incubated for 2 hrs by chemiluminescence assay
Sequence of Poly [ADP-ribose] polymerase 1 (P09874 whole entry): as the sequence (P09874 whole entry) above

HCC1937 = assay: Antiproliferation activity against human HCC1937 assessed as cell growth inhibition incubated for 7 days by CCK-8 assay; format: functional, cell-based; settings: time 7.0 day; outline: as §1
[19] = target: T1, Protein cereblon/Poly [ADP-ribose] polymerase 1; assay: Protac activity at CRBN/PARP1 in human MDA-MB-436 cells assessed as induction of PARP1 degradation at 30 nM measured after 2 hrs by Western blot analysis

## O=C(CCCCCCCCCCC(=O)N1CCN(C(=O)c2cc(Cc3n[nH]c(=O)c4ccccc34)ccc2F)CC1)NCCNc1cccc2c1C(=O)N(C1CCC(=O)NC1=O)C2=O (stereo not drawn)
[1]
  Activity: 9%
[2]
  Activity: Non-Toxic
MDA-MB-436
  IC50: 19 nM
[3]
  DC50: 6.72 nM
[4]
  Activity: inactive
[5]
  concentration at 4 h: 182 nM
[6]
  DC50: 0.228 nM
[7]
  Activity: inactive
[8]
  Activity: 15%
[9]
  Activity: Active
[10]
  Activity: 100%
[11]
  concentration at 0.25 h: 2100 nM
[12]
  Activity: Active
[13]
  Activity: Active
HUVEC
  Activity: Non-Toxic
[14]
  concentration at 1 h: 1830 nM
[15]
  half-life: 3.08 h
[16]
  Activity: inactive
[17]
  Activity: inactive
MDA-MB-468
  Activity: Active
[18]
  IC50: 2.3 nM
HCC1937
  Activity: Active
[19]
  Activity: Active

Source: ChEMBL document CHEMBL4699498 (J Med Chem, 2020)
